Experimental findings from ChEMBL document CHEMBL4196032, “Conformational mimetics of the α-methyl chalcone TUB091 binding tubulin: Design, synthesis and antiproliferative activity” (Eur J Med Chem, 2018) are described below.

Assay [1] relates to CCRF-CEM. Briefly: Antiproliferative activity against human CEM cells after 96 hrs by coulter counting method. It is filed as functional, cell-based. The essentials: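 Suspension cells (CEM, L1210) seeded at 60,000 cells/well together with graded compound concentrations; grown 96 h, then counted by Coulter counter.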
Assay [2] relates to HMEC-1. Put plainly: Antiproliferative activity against human HMEC1 cells after 4 days by coulter counting method. Format: cell-based. Conditions: HMEC-1, 96 h. The method in brief: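 HMEC-1 seeded at 20,000 cells/well; 5-fold compound dilutions added after 24 h; 4 days proliferation, trypsinized, Coulter counted.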
Assay [3] has as its system HeLa. Briefly: Antiproliferative activity against human HeLa cells after 3 days by coulter counting method. The settings on record: 72 h. Format: functional, cell-based. The method in brief: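 HeLa seeded at 10,000 cells/well; various compound concentrations added 24 h later; after 3 days incubation cells trypsinized and counted by Coulter counter.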
For assay [4], the species on record is Bos taurus. Put plainly: Inhibition of calf brain tubulin polymerization at 30 uM measured for 6000 secs by spectrophotometric method. The essentials:
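Calf brain tubulin, gel-filtered into GAB buffer (10 mM sodium phosphate, 1 mM EGTA, 25% glycerol, 0.1 mM GTP, pH 7.0) at 25 µM, degassed; compound at 30 µM. Assembly at 37 °C followed by absorbance at 350 nm up to 6000 s; DMSO and podophyllotoxin controls; normalized absorbance.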

The test system of another assay is L1210. Put plainly: Antiproliferative activity against mouse L1210 cells after 96 hrs by coulter counting method. Format: functional, cell-based. Conditions: L1210, 96 h. The essentials:
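Suspension cells (CEM, L1210) seeded at 60,000 cells/well together with graded compound concentrations; grown 96 h, then counted by Coulter counter. IC50 = concentration reducing cell proliferation by 50%.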

Assay [5] concerns HeLa. Put plainly: Cell cycle arrest in human HeLa cells assessed as accumulation at G2/M phase at 0.1 uM after 24 hrs by propidium iodide staining based flow cytometry. It is filed as functional. The method in brief:
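HeLa in DMEM + 10% FBS, 125,000 cells/well; compound added after 24 h for 24 h. DNA stained with propidium iodide kit, analysed by flow cytometry within 3 h; debris/clumps gated out; sub-G1, G1, S, G2/M percentages from region markers.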
On the technique in general: A flow cytometer gives signals particle by particle.

Assay [6] is filed under the species Bos taurus. Briefly: Inhibition of R-PT binding to calf brain tubulin after 30 mins by fluorescence assay. The method in brief: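 Competition assay: 0.2 µM R-PT premixed with 0.2 µM calf brain tubulin in GAB buffer, ligand at 0–70 µM; 30 min at 25 °C, fluorescence read at 456 nm (ex 374 nm). Binding constants derived from competition data; racemates tested.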

In the next assay the target is Tubulin (Homo sapiens) (UniProt P68371+Q9H4B7+P0DPH7+P68366+Q13509+Q71U36+P04350+Q3ZCM7+P07437+P68363+Q9BQE3+Q6PEY2+Q13885+Q9BVA1+Q9BUF5). Briefly: Inhibition of tubulin polymerization in human HeLa cells assessed as reduction in mitotic spindle formation by measuring aberrant multipolar spindle formation at 0.1 to 0.3 uM after 24 hrs by Hoechst 33342 staining based immunofluorescence microscopic method. It is filed as cell-based. The essentials:
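HeLa seeded overnight on poly-L-lysine-coated slides, treated 24 h with compound or 0.1% DMSO. Fixed, permeabilized, stained with anti-β-tubulin (2 µg/ml) then Alexa Fluor 555 anti-mouse (4 µg/ml); nuclei with Hoechst 33342 (2 µg/ml); spindles imaged by fluorescence microscopy.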

In assay [7] the test system is HMEC-1. Put plainly: Antiproliferative activity against human HMEC1 cells. It is filed as cell-based. The method in brief:
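HMEC-1 microvascular endothelial cells plated at 20,000 cells/well in 48-well plates. 5-fold dilutions added after 24 h, then 4 days of growth. Cells trypsinized and counted by Coulter counter. IC50 is the concentration halving proliferation.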

The test system of assay [8] is CCRF-CEM. Briefly: Antiproliferative activity against human CEM cells. It is filed as functional, cell-based. The essentials:
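Suspension cells seeded at 60,000 cells/well in 96-well plates together with a range of compound concentrations. Grown 96 h, then counted by Coulter counter. IC50 taken as the concentration reducing proliferation by 50%.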

Assay [9] has as its system HeLa. Put plainly: Antiproliferative activity against human HeLa cells. Format: functional, cell-based. The essentials: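 Cervical carcinoma cells plated at 10,000 cells/well in 48-well plates. Varied concentrations added after 24 h, then 3 days of incubation. Cells trypsinized and Coulter-counted. IC50 is the concentration giving 50% reduction of proliferation.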

Each structure is given as a SMILES string. Active and inactive are the calls of the source. The calls are words filed in the database; no cut-off is given here.

With `COc1ccc2c(c1)CCC(C(=O)c1ccc(OC)c(OC)c1)C2` (racemic), the half-maximal inhibitory concentration (IC50) is 221000 nM in the assay with CCRF-CEM [1], more than 250000 nM in the assay on HMEC-1 [2], more than 250000 nM in the assay on HeLa [3] and more than 250000 nM in the assay on L1210. Besides, the inhibition result in the assay filed under Bos taurus [4] was “inactive”.

On to `COc1ccc2c(c1)CCC(C(=O)c1ccc(OC)c(OC)c1O)C2` (racemic), for which the IC50 is 38000 nM with CCRF-CEM [1], not below 250000 nM with HMEC-1 [2], 40000 nM in the assay on HeLa [3] and 75000 nM in the assay on L1210.

As to `COc1cc2c(cc1N)CC(C(=O)c1ccc(OC)c(OC)c1OC)CC2` (racemic), the IC50 stood at 480 nM with CCRF-CEM [1], 1300 nM in the assay on HMEC-1 [2], 740 nM in the assay on HeLa [3] and 860 nM in the assay on L1210.

On to `COc1ccc(C(=O)C2CCc3c(ccc(OC)c3[N+](=O)[O-])C2)c(OC)c1OC` (racemic), for which the half-inhibitory concentration (IC50) with CCRF-CEM [1] turned out to be 860 nM; in the assay with HMEC-1 [2], 5300 nM; in the assay on HeLa [3] it was 810 nM; in the assay on L1210, 4200 nM. Further, the inhibition entry in the assay listed under Bos taurus [4] is “Active”.

For `COc1cc([C@@H]2c3cc4c(cc3[C@H](O)[C@H]3COC(=O)[C@H]23)OCO4)cc(OC)c1OC`, in the assay filed under Bos taurus [4], the inhibition result is “Active”.

As for `COc1ccc2c(c1)CCC(C(=O)c1ccc(OC)c3c1OCO3)C2` (racemic), the IC50 with CCRF-CEM [1] came out at 39000 nM; with HMEC-1 [2], 38000 nM; in the assay with HeLa [3], 88000 nM; in the assay on L1210, 160000 nM.

Turning to `COc1ccc2c(c1N)CCC(C(=O)c1ccc(OC)c(OC)c1OC)C2` (racemic), the IC50 came out at 22 nM in the assay with CCRF-CEM [1], 47 nM in the assay with HMEC-1 [2], 30 nM in the assay with HeLa [3] and 27 nM in the assay with L1210. The result in the assay with HeLa [5] was Active. Besides, in the assay filed under Bos taurus [6], the Kb is 2.4 ×10⁶ /M. The inhibition entry in the assay filed under Bos taurus [4] and at Tubulin (Homo sapiens) was “Active” throughout.

`COc1ccc(/C=C\c2cc(OC)c(OC)c(OC)c2)cc1OP(=O)(O)O` [FOSBRETABULIN DISODIUM]: the 50% inhibitory concentration (IC50) stood at 11 nM in the assay with CCRF-CEM [1], 2.9 nM in the assay on HMEC-1 [2], 13 nM in the assay with HeLa [3] and 2.1 nM in the assay on L1210.

As for `COc1ccc(C(=O)C2CCc3c(ccc(OC)c3N)C2)cc1OC` (racemic), the half-maximal inhibitory concentration (IC50) in the assay with CCRF-CEM [1] came to 6300 nM; with HMEC-1 [2] it was 122000 nM; with HeLa [3] it was 23000 nM; in the assay on L1210 it was 52000 nM.

For the compound `COc1ccc(/C=C(\C)C(=O)c2cc(OC)c3c(c2)OCO3)cc1N`, the IC50 was 2.3 nM in the assay on HMEC-1 [7], 1 nM in the assay on CCRF-CEM [8], 1 nM in the assay with L1210 and 3.9 nM with HeLa [9]. Besides, the inhibition result in the assay filed under Bos taurus [4] is “Active”.

`COc1ccc2c(c1)CCC(C(=O)c1ccc(OC)c(OC)c1OC)C2` (racemic): the IC50 worked out at 170 nM in the assay on CCRF-CEM [1], 1200 nM in the assay on HMEC-1 [2], 400 nM with HeLa [3] and 240 nM with L1210. Besides, the inhibition result in the assay listed under Bos taurus [4] is “Active”.

On to `COc1cc2c(cc1[N+](=O)[O-])CC(C(=O)c1ccc(OC)c(OC)c1OC)CC2` (racemic), for which the IC50 is more than 250000 nM with CCRF-CEM [1], 199000 nM with HMEC-1 [2], more than 250000 nM with HeLa [3] and more than 250000 nM with L1210.

The IC50 is the midpoint of a concentration-inhibition curve. Read a low IC50 as greater potency.
